The text below walks through data of ChEMBL document CHEMBL1124058, “8-Aryl-and 8-cycloalkyl-1,3-dipropylxanthines: further potent and selective antagonists for A1-adenosine receptors” (J Med Chem, 1988).

Data set [1] has as its target T1, Adenosine receptor A1 (Rattus norvegicus) (UniProt P25099).
T1 sequence (whole entry): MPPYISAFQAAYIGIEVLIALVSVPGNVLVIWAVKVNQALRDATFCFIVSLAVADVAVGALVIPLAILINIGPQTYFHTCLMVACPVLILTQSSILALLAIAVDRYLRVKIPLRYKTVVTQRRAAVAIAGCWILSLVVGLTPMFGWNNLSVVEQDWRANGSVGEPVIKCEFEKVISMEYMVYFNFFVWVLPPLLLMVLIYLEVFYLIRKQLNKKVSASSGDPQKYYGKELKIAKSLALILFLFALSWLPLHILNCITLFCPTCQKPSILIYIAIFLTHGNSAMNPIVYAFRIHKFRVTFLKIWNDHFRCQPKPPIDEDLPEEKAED
The experiment in a line: Antagonistic activity on N6-([3H]-phenylisopropyl)adenosine binding to rat brain membrane (Adenosine A1 receptor). Type of data set: tissue-based.

Another data set concerns the target Adenosine A2 receptor (Homo sapiens, UniProt P29275+P29274). Put plainly: Inhibition of 5'-(N-ethylcarbamoyl)adenosine-elicited stimulation of adenylate cyclase in human platelet membranes. It is filed as cell membranes.
Data set [2] in a line: Solubility in water at PH 7.4 in the presence of Tris.HCl buffer. Type of data set: physicochemical. The procedure, abridged: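 Aqueous solubility measured in Tris-HCl buffer, pH 7.4.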
The target of data set [3] is T1, Adenosine receptor A1 (Rattus norvegicus). Put plainly: Antagonistic activity against N6-([3H]-phenylisopropyl)adenosine binding to rat brain membrane (Adenosine A1 receptor). It is filed as tissue-based. The procedure, abridged:
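Competition binding against 1 nM N6-([3H]phenylisopropyl)adenosine at A1 receptors in rat cerebral cortical membranes. A range of xanthine concentrations was tested in triplicate in at least two separate experiments. Values are means with 95% confidence limits.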

The target of data set [4] is Adenosine A2 receptor (Cavia porcellus). Put plainly: Inhibition of stimulation of adenylate cyclase in guinea pig brain slices at A2 receptor (2-chloroadenosine-elicited accumulations of cyclic AMP).

Structures are written as SMILES. pIC50: −log10 of the molar value.

As for `CCCn1c(=O)c2nc(-c3ccc(C(=O)NCC(=O)OC)cc3)[nH]c2n(CCC)c1=O`, the Kb is 38 nM in data set [1] and 240 nM at Adenosine A2 receptor.

For the compound `CCCn1c(=O)c2nc(-c3ccc(OCC(=O)O)cc3O)[nH]c2n(CCC)c1=O`, the Kb came to 37 nM in data set [1] and 2000 nM on Adenosine A2 receptor. Further, the solubility in data set [2] turned out to be 1100 µM.

As for `CCCn1c(=O)c2nc(-c3ccc(OCC(=O)NCCN(C)C)cc3O)[nH]c2n(CCC)c1=O`, the Kb came out at 8.4 nM in data set [1] and 77 nM at Adenosine A2 receptor.

For the compound `CCCn1c(=O)c2nc(CC3CCCC3)[nH]c2n(CCC)c1=O`, the Kb in data set [3] was 16 nM; on Adenosine A2 receptor it was 1900 nM.

For `CCCn1c(=O)c2nc(C3CCNCC3)[nH]c2n(CCC)c1=O`, the Kb in data set [1] was found to be 620 nM; on Adenosine A2 receptor it was 6900 nM.

For the compound `CCCn1c(=O)c2nc(-c3ccc(C(N)=O)cc3)[nH]c2n(CCC)c1=O`, the Kb in data set [1] turned out to be 12 nM; at Adenosine A2 receptor, 54 nM. The pIC50 in data set [4] was 7.14.

For `CCCn1c(=O)c2nc[nH]c2n(CCC)c1=O`, the Kb in data set [3] stood at 710 nM. The solubility in data set [2] was 1600 µM.

In data set [1], `CCCn1c(=O)c2nc(-c3ccc(OC)cc3)[nH]c2n(CCC)c1=O` displayed a Kb of 3.7 nM. The solubility in data set [2] is 14 µM.

On to `CCCn1c(=O)c2nc(-c3ccc(C(=O)O)cc3)[nH]c2n(CCC)c1=O`, for which, in data set [1], the Kb was 200 nM. Also, in data set [2], the solubility turned out to be 180 µM.

Consider `CCCn1c(=O)c2nc(-c3ccc(OCC(=O)NCCc4ccc(O)cc4)cc3O)[nH]c2n(CCC)c1=O`, for which the values for the Kb (in data set [1]; at Adenosine A2 receptor) were 16 nM and 4400 nM, respectively.

For `CCCn1c(=O)c2nc(-c3cnccn3)[nH]c2n(CCC)c1=O`, the Kb in data set [1] is 600 nM; on Adenosine A2 receptor, 3600 nM.

Take `CCCn1c(=O)c2[nH]c(-c3ccc(OC)cc3O)nc2n(CCC)c1=O`: the figures for the Kb (in data set [1]; on Adenosine A2 receptor) were 4.6 nM and 180 nM, respectively. Moreover, the negative logarithm of the IC50 (pIC50) in data set [4] was 6.01. The solubility in data set [2] was found to be 18 µM.

As to `CCCn1c(=O)c2nc(-c3ccccc3)[nH]c2n(CCC)c1=O`, the Kb in data set [1] came to 10 nM.

On to `CCCn1c(=O)c2nc(C3CCCCC3)[nH]c2n(CCC)c1=O`, for which the solubility in data set [2] is 74 µM. In addition, the Kb on Adenosine A2 receptor was found to be 190 nM.

As for `CCCn1c(=O)c2nc(-c3ccc(OCC(=O)OCC)cc3O)[nH]c2n(CCC)c1=O`, the figures for the Kb (in data set [1]; at Adenosine A2 receptor) were 31 nM and 3800 nM, respectively.

`CCCn1c(=O)c2[nH]c(-c3ccccc3)nc2n(CCC)c1=O`: the solubility in data set [2] was found to be 18 µM.

Consider `CCCn1c(=O)c2nc(-c3ccc(OCC(=O)NCCN)cc3O)[nH]c2n(CCC)c1=O`, for which the figures for the Kb (in data set [1]; on Adenosine A2 receptor) were 2.4 nM and 140 nM, respectively. Moreover, the solubility in data set [2] was determined as 710 µM.

Turning to `CCCn1c(=O)c2[nH]c(-c3ccc(O)cc3O)nc2n(CCC)c1=O`, the solubility in data set [2] came out at 11 µM.

For `CCCn1c(=O)c2[nH]c(C3CCCC3)nc2n(CCC)c1=O` [1,3-DIPROPYL-8-CYCLOPENTYLXANTHINE [DPCPX]], in data set [2], the solubility stood at 31 µM.

On to `CCCn1c(=O)c2nc(-c3ccc(OCC(N)=O)cc3O)[nH]c2n(CCC)c1=O`, for which the Kb in data set [1] stood at 6.5 nM; at Adenosine A2 receptor, 1200 nM. In addition, in data set [2], the solubility worked out at 5600 µM.

`CCCn1c(=O)c2[nH]c(-c3ccc(C(N)=O)cc3)nc2n(CCC)c1=O`: the solubility in data set [2] was determined as 5 µM.

In the case of `CCCn1c(=O)c2nc(-c3ccc(OCC(=O)NCCc4c[nH]cn4)cc3O)[nH]c2n(CCC)c1=O`, the Kb in data set [1] was 100 nM; on Adenosine A2 receptor it was 2400 nM.

Turning to `CCCn1c(=O)c2nc(-c3ccc(O)cc3)[nH]c2n(CCC)c1=O`, the Kb in data set [1] turned out to be 3.5 nM.

In turn, `CCCn1c(=O)c2nc(-c3ccc(O)cc3O)[nH]c2n(CCC)c1=O` yielded a Kb in data set [1] of 2.5 nM.

As to `CCCn1c(=O)c2nc(CC3CCCCC3)[nH]c2n(CCC)c1=O`, the Kb in data set [1] is 39 nM; at Adenosine A2 receptor it was 2700 nM.
